Results: ChEMBL document CHEMBL1124704, “Synthesis and immunosuppressive activity of some side-chain variants of mycophenolic acid” (J Med Chem, 1990)
Values joined by “and” are separate entries in the source; they are usually repeats but may differ in a detail not shown here. Identical values can stand only once. Blank lines part the entries; values can stand above or below the molecule they belong to.

What was measured:
[1] = In vitro inhibition of human lymphocyte proliferation in response to phytohemagglutininin (PHA) was determined; format: functional
[2] = In vitro inhibition of human lymphocyte proliferation in response to staphylococcus protein A(SPA) was determined; format: functional
[3] = In vitro inhibition of human lymphocyte proliferation in response to pokeweed mitogen(PWM) was determined; format: functional
[4] = molecular target: Inosine-5'-monophosphate dehydrogenase 1 (Homo sapiens, UniProt P20839); assay: In vitro inhibition of inosine Inosine-5'-monophosphate dehydrogenase
How it was run: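 IMPD came from a MOLT-4 cell lysate: five freeze-thaw cycles, then the high-speed (ca. 31000g) supernatant was kept. Assay in 50 mM potassium phosphate pH 7.4 with 10 μM [¹⁴C]IMP, 0.3 mM NAD, 0.1 M KCl and 1 mM EDTA, 25 min at 37 °C. Stopped with HClO₄; IMP/XMP quantified by anion-exchange HPLC with radioflow detection. Five concentrations, 0.02–5.0 μg/mL; IC₅₀ determined graphically.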

Mus musculus [5] = assay: In vivo antibody response to sheep red blood cells(SRBC) by plaque-forming cells in the spleen (PFC/spleen) after 100 mg/kg oral administration in mice.; format: functional
Mus musculus [6] = assay: The compound was tested in vivo for inhibition of plaques per million after 100 mg/kg oral administration in mice.; format: functional
Mus musculus [7] = assay: In vivo inhibition of plaque-forming cells in the spleen (PFC/spleen) after 100 mg/kg oral administration in mice.; format: functional
Mus musculus [8] = assay: In vivo antibody response to sheep red blood cells(SRBC) by plaque-forming cells in the spleen (PFC/spleen) after 40 mg/kg oral administration in mice.; format: functional
Mus musculus [9] = assay: The compound was tested in vivo for inhibition of plaques per million after 40 mg/kg oral administration in mice.; format: functional
Mus musculus [10] = assay: In vivo inhibition of plaque-forming cells in the spleen (PFC/spleen) after 25 mg/kg oral administration in mice.; format: functional
Mus musculus [11] = assay: In vivo total no of plaques in spleen was determined after 100 mg/kg oral administration in mice.; format: functional
Mus musculus [12] = assay: In vivo antibody response to sheep red blood cells by plaque-forming cells in the spleen (PFC/spleen) after 25 mg/kg oral administration in mice.; format: functional
Mus musculus [13] = assay: In vivo total no of plaques in spleen was determined after 50 mg/kg oral administration in mice.; format: functional
Mus musculus [14] = assay: In vivo inhibition of plaque-forming cells in the spleen (PFC/spleen) after 40 mg/kg oral administration in mice.; format: functional
Mus musculus [15] = assay: In vivo antibody response to sheep red blood cells(SRBC) by plaque-forming cells in the spleen (PFC/spleen) after 50 mg/kg oral administration in mice.; format: functional
Mus musculus [16] = assay: The compound was tested in vivo for inhibition of plaques per million after 50 mg/kg oral administration in mice.; format: functional
Mus musculus [17] = assay: The compound was tested in vivo for inhibition of plaques per million after 25 mg/kg oral administration in mice.; format: functional
Mus musculus [18] = assay: In vivo total no of plaques in spleen was determined after 25 mg/kg oral administration in mice.; format: functional
Mus musculus [19] = assay: The compound was tested in vivo for inhibition of plaque-forming cells in the spleen (PFC/spleen) after 50 mg/kg oral administration in mice; format: functional
Mus musculus [20] = assay: (§1) In vivo antibody response to sheep red blood cells(SRBC) by plaques per million after 25 mg/kg oral administration in mice.; format: functional
Mus musculus [21] = assay: In vivo inhibition of plaques per million after 25 mg/kg oral administration in mice.; format: functional
Mus musculus [22] = assay: as §1; format: functional; remark: listed apart in the source
Mus musculus [23] = assay: In vivo for antibody response to sheep red blood cells(SRBC) by plaque-forming cells in the spleen (PFC/spleen) after 25 mg/kg oral administration in mice.; format: functional
Mus musculus [24] = assay: In vivo antibody response to sheep red blood cells(SRBC) by plaque-forming cells in the spleen (PFC/spleen) after 25 mg/kg oral administration in mice.; format: functional

Chain of Inosine-5'-monophosphate dehydrogenase 1 (P20839 whole entry): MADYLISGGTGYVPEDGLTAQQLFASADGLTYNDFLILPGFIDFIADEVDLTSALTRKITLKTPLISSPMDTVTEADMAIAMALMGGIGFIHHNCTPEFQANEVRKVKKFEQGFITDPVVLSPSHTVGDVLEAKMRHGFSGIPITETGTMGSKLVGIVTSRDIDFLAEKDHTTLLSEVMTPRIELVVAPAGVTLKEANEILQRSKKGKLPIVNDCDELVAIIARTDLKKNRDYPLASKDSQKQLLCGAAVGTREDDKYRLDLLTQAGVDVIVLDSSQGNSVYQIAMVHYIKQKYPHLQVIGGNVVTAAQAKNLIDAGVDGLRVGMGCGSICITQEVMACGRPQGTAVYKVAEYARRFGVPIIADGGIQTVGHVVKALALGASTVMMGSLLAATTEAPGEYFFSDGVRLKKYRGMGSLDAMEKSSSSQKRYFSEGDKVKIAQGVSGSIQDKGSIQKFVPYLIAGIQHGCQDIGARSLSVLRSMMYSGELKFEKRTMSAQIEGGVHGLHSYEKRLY

Compound: COc1c(C)c2c(c(O)c1C/C=C/CCC(=O)O)C(=O)OC2
IC50 [1]: 4.8 µM
IC50 [2]: 4.8 µM
IC50 [3]: 4.8 µM

Compound: COc1c(C)c2c(c(O)c1CC1C(F)(F)C1(C)CCC(=O)O)C(=O)OC2 (stereo unspecified)
IC50 [1]: 3.1 µM
IC50 [4]: 2.6 µM
IC50 [2]: 10 µM
IC50 [3]: 2.8 µM

Compound: COc1c(C)c2c(c(O)c1CC#CCCCC(=O)O)C(=O)OC2
IC50 [1]: 6 µM
IC50 [4]: 2.5 µM
IC50 [2]: > 10 µM
IC50 [3]: 6 µM

Compound: COc1c(C)c2c(c(O)c1CCCCCCC(=O)O)C(=O)OC2
IC50 [1]: > 10 µM
IC50 [4]: 1.8 µM
IC50 [2]: > 10 µM
IC50 [3]: > 10 µM

Compound: COc1c(C)c2c(c(O)c1C/C=C/CCCC(=O)O)C(=O)OC2
IC50 [1]: > 10 µM
IC50 [2]: > 10 µM
IC50 [3]: > 10 µM

Compound: COc1c(C)c2c(c(O)c1CC1C(Br)(Br)C1(C)CCC(=O)O)C(=O)OC2 (stereo unspecified)
IC50 [1]: 4.4 µM
IC50 [4]: 3.1 µM
IC50 [2]: > 10 µM
IC50 [3]: > 10 µM

More lines, main results first:

IC50 [4]: 10.9 µM
Compound: COc1c(C)c2c(c(O)c1CSCCC(=O)O)C(=O)OC2
IC50 [1]: > 10 µM
IC50 [2]: > 10 µM
IC50 [3]: > 10 µM

IC50 [4]: 22.7 µM
Compound: COc1c(C)c2c(c(O)c1CSCCCC(=O)O)C(=O)OC2
IC50 [1]: > 10 µM
IC50 [2]: > 10 µM
IC50 [3]: > 10 µM

IC50 [4]: 1.2 µM
Compound: COc1c(C)c2c(c(O)c1CC=C=C(C)CCC(=O)O)C(=O)OC2
PFC/spleen (Mus musculus [5]): 17000
inhibition in vivo at 100 mg/kg (Mus musculus [6]): 79%
inhibition in vivo at 100 mg/kg (Mus musculus [7]): 80%
PFC/spleen (Mus musculus [8]): 99333
inhibition in vivo at 40 mg/kg (Mus musculus [9]): 22%
inhibition in vivo at 25 mg/kg (Mus musculus [10]; Mus musculus, Spleen, po): 18%
PPM (Mus musculus [11]): 114
IC50 [1]: 0.35 µM
PFC/spleen (Mus musculus [12]): 96583
PPM (Mus musculus [13]): 657
inhibition in vivo at 40 mg/kg (Mus musculus [14]): 15%
PFC/spleen (Mus musculus [15]): 112416
inhibition in vivo at 50 mg/kg (Mus musculus [16]): -20%
inhibition in vivo at 25 mg/kg (Mus musculus [17]): 16%
IC50 [2]: 0.15 µM
PPM (Mus musculus [18]): 630 and 583
inhibition in vivo at 50 mg/kg (Mus musculus [19]): -33%
IC50 [3]: 0.35 µM

IC50 [4]: 1.1 µM
Compound: COc1c(C)c2c(c(O)c1CC1CC1(C)CCC(=O)O)C(=O)OC2 (stereo unspecified)
IC50 [1]: 3.8 µM
IC50 [2]: 4.3 µM
IC50 [3]: 1.7 µM

IC50 [4]: 2.6 µM
Compound: COc1c(C)c2c(c(O)c1CC#CCCC(=O)O)C(=O)OC2
IC50 [1]: 4.8 µM
IC50 [2]: 7.5 µM
IC50 [3]: 2.4 µM

IC50 [4]: 0.94 µM
Compound: COc1c(C)c2c(c(O)c1CCCCCC(=O)O)C(=O)OC2
IC50 [1]: 2.5 µM
IC50 [2]: 1.6 µM
IC50 [3]: 4.3 µM

IC50 [4]: 0.02 µM
Compound: COc1c(C)c2c(c(O)c1C/C=C(\C)CCC(=O)O)C(=O)OC2 [MYCOPHENOLIC ACID]
Inhibition (Mus musculus [10]; 25 mg/kg): 69% and 46%
PPM (Mus musculus [20]): 308 PPM
IC50 [1]: 0.06 µM
Inhibition (Mus musculus [21]): 65% and 44%
PPM (Mus musculus [22]): 264
IC50 [2]: 0.06 µM
PFC/spleen (Mus musculus [23]): 36027
PFC/spleen (Mus musculus [24]): 45333
IC50 [3]: 0.02 µM
